{
  "source": "paper PMC3823688",
  "about": "(Journal of medicinal chemistry, 2013)",
  "key": {"[1]": {"molecular_target": "chloramphenicol nitroreductase (CNR) (Haemophilus influenzae, UniProt Q57431)", "sequence (Q57431 whole entry)": "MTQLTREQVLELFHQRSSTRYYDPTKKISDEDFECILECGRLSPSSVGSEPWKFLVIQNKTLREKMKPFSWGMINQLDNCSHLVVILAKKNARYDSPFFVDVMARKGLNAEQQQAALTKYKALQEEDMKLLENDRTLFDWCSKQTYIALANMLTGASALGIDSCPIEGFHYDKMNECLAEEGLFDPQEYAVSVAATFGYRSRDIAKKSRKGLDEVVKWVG", "test": "reduction of compounds by CNR", "assay_type": "biochemical, H. influenzae", "settings": "for relative activity of CNR on compound: initial rate normalized to 3 = 100%, 100 µM compound"}, "[2]": {"molecular_target": "chloramphenicol phosphotransferase (CPT) (Streptomyces venezuelae, UniProt Q56148)", "sequence (Q56148 5-178)": "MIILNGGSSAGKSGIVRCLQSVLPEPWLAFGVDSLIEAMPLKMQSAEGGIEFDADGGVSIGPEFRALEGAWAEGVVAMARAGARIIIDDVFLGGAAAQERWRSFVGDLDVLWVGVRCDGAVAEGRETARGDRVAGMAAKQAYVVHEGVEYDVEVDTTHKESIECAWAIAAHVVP", "test": "phosphorylation of compounds by CPT", "assay_type": "biochemical", "settings": "compared to 3"}, "AAC(6')/APH(2\")": {"molecular_target": "AAC(6')/APH(2\") (Staphylococcus aureus, UniProt P0A0C1)", "sequence (P0A0C1 whole entry)": "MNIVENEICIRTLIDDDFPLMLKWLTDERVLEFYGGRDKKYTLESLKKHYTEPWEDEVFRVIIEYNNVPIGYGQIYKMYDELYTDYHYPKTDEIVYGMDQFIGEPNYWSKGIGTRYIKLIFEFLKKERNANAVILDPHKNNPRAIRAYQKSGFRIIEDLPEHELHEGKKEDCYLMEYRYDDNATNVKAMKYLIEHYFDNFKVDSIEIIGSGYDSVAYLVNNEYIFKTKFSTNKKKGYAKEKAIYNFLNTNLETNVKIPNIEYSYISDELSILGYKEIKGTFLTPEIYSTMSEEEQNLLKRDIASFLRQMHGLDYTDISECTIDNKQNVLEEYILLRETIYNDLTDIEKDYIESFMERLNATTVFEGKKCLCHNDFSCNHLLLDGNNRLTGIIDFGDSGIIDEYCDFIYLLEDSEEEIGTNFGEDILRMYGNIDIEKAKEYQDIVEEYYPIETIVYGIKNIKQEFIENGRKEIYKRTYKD", "test": "acetylation of compounds by AAC", "assay_type": "biochemical", "settings": "for relative activity of AAC(6')/APH(2\") (acetyltransferase) on compound: initial rate normalized to 1 = 100%, 100 µM compound; for times less prone to deactivation by AAC(6')/APH(2\") than 1: relative to 1, stated jointly for both AAC(6') enzymes", "in_short": "(§1)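 Acetyltransferase activity followed at 412 nm by Ellman's method, with CoASH release coupled to DTNB (2 mM), at 25 °C. Mix: test compound 100 µM, AcCoA 150 µM, enzyme 0.5 µM. Buffer: 50 mM MES pH 6.6 for AAC(6')/APH(2\"), 50 mM Tris pH 7.5 for AAC(6')-Ib'. Read every 30 s for 1 h. Initial rates from first 2–5 min, normalized to parent aminoglycoside; triplicate.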"}, "AAC(6')-Ib'": {"test_system": "AAC(6')-Ib'", "test": "acetylation of compounds by AAC", "assay_type": "biochemical", "settings": "for relative activity of AAC(6')-Ib' on compound: initial rate normalized to 1 = 100%, 100 µM compound; for times less prone to deactivation by AAC(6')-Ib' than 1: relative to 1, stated jointly for both AAC(6') enzymes", "in_short": "as §1"}, "Tetrahymena ribozyme": {"test_system": "Tetrahymena ribozyme", "settings": "compared to parent antibiotic 1; cited from earlier work"}, "[3]": {"test_system": "E. coli S30 extracts (E. coli ribosomes)", "test": "in vitro prokaryotic translation assay", "assay_type": "biochemical"}, "tested bacterial strains": {"test_system": "tested bacterial strains", "test": "organism not typed", "assay_type": "cell-based"}, "ANT(4')": {"molecular_target": "ANT(4') (Staphylococcus aureus, UniProt P05057)", "sequence (P05057 whole entry)": "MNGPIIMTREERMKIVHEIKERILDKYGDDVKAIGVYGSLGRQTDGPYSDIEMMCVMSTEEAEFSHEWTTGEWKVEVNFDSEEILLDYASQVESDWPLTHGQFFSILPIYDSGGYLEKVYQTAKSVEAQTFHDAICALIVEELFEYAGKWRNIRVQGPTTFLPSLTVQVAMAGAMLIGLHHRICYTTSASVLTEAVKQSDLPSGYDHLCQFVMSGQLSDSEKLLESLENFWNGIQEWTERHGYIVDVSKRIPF", "test": "nucleotidylation of compounds by ANT", "assay_type": "biochemical, S. aureus", "settings": "initial rate normalized to 1 = 100%; 100 µM compound"}, "S. aureus ATCC 29213": {"test_system": "S. aureus ATCC 29213", "test": "MIC determination by double-dilution", "assay_type": "cell-based, Staphylococcus aureus"}},
  "note": "Like-named read-outs stand apart in the source and are kept apart here.",
  "data": [
    {"smiles": "O=C(CSCCOCCSCC(=O)N[C@H](CO)[C@H](O)c1ccc([N+](=O)[O-])cc1)N[C@H](CO)[C@H](O)c1ccc([N+](=O)[O-])cc1", "note": "[Compound 25]", "values": [
      {"measurement": "substrate quality for CNR (in words)", "setting": "[1]; compared to 3", "result": "poor substrate"},
      {"measurement": "substrate quality for CPT (in words)", "setting": "[2]", "result": "poor substrate"}
    ]},
    {"smiles": "NC[C@H]1O[C@H](O[C@H]2[C@H](O)[C@@H](O[C@@H]3O[C@H](CSCCOCCSSCCOCCSCC(=O)N[C@H](CO)[C@H](O)c4ccc([N+](=O)[O-])cc4)[C@@H](O)[C@H](N)[C@H]3O)[C@H](N)C[C@@H]2N)[C@H](N)C[C@@H]1O", "note": "[Compound 22]", "values": [
      {"measurement": "relative activity of CNR on compound", "setting": "[1]", "result": 117, "unit": "%"},
      {"measurement": "relative activity of AAC(6')/APH(2\") (acetyltransferase) on compound", "setting": "AAC(6')/APH(2\")", "result": 34, "unit": "%"},
      {"measurement": "relative activity of AAC(6')-Ib' on compound", "setting": "AAC(6')-Ib'", "result": 31, "unit": "%"}
    ]},
    {"smiles": "NC[C@H]1O[C@H](O[C@H]2[C@H](O)[C@@H](O[C@@H]3O[C@H](CSCCOCCSSCCOCCSC[C@H]4O[C@@H](O[C@@H]5[C@@H](O)[C@H](O[C@H]6O[C@H](CN)[C@@H](O)C[C@H]6N)[C@@H](N)C[C@H]5N)[C@H](O)[C@@H](N)[C@@H]4O)[C@@H](O)[C@H](N)[C@H]3O)[C@H](N)C[C@@H]2N)[C@H](N)C[C@@H]1O", "note": "[Compound 16]", "values": [
      {"measurement": "relative activity of AAC(6')/APH(2\") (acetyltransferase) on compound", "setting": "AAC(6')/APH(2\")", "result": 34, "unit": "%"},
      {"measurement": "times less prone to deactivation by AAC(6')/APH(2\") than 1", "setting": "AAC(6')/APH(2\")", "result": "2.5–5 times"},
      {"measurement": "inhibition of the activity of the Tetrahymena ribozyme (in words)", "setting": "Tetrahymena ribozyme", "result": "significantly better inhibitor"},
      {"measurement": "relative activity of AAC(6')-Ib' on compound", "setting": "AAC(6')-Ib'", "result": 39, "unit": "%"},
      {"measurement": "times less prone to deactivation by AAC(6')-Ib' than 1", "setting": "AAC(6')-Ib'", "result": "2.5–5 times"}
    ]},
    {"smiles": "O=C(CSCCOCCS)N[C@H](CO)[C@H](O)c1ccc([N+](=O)[O-])cc1", "note": "[Compound 13]", "values": [
      {"measurement": "fold less potent than parent antibiotic 3 in in vitro translation", "setting": "[3]; relative to 3", "result": "~8", "unit": "fold"}
    ]},
    {"smiles": "CCC[C@@H]1C[C@@H](C(=O)NC([C@H]2O[C@H](SC)[C@H](O)[C@@H](O)[C@H]2O)[C@@H](C)SCCOCCSSCCOCCSC[C@H]2O[C@@H](O[C@@H]3[C@@H](O)[C@H](O[C@H]4O[C@H](CN)[C@@H](O)C[C@H]4N)[C@@H](N)C[C@H]3N)[C@H](O)[C@@H](N)[C@@H]2O)N(C)C1", "note": "(stereo partly shown) [Compound 18]", "values": [
      {"measurement": "relative activity of AAC(6')/APH(2\") (acetyltransferase) on compound", "setting": "AAC(6')/APH(2\")", "result": 31, "unit": "%"},
      {"measurement": "times less prone to deactivation by AAC(6')/APH(2\") than 1", "setting": "AAC(6')/APH(2\")", "result": "2.5–5 times"},
      {"measurement": "relative activity of AAC(6')-Ib' on compound", "setting": "AAC(6')-Ib'", "result": 20, "unit": "%"},
      {"measurement": "times less prone to deactivation by AAC(6')-Ib' than 1", "setting": "AAC(6')-Ib'", "result": "2.5–5 times"}
    ]},
    {"smiles": "CCC[C@@H]1C[C@@H](C(=O)N[C@H]([C@H]2O[C@H](SC)[C@H](O)[C@@H](O)[C@H]2O)[C@@H](C)SCCOCCS)N(C)C1", "note": "[Compound 9]", "values": [
      {"measurement": "MIC", "setting": "tested bacterial strains; read-out: MIC values against seven of the tested strains", "result": "1.2 to 9.4", "unit": "µg/mL"},
      {"measurement": "IC50 fold higher than that of parent antibiotic 2, in vitro translation", "setting": "[3]; relative to 2, less potent", "result": "at least 5 fold"}
    ]},
    {"smiles": "NC[C@H]1O[C@H](O[C@H]2[C@H](O)[C@@H](O[C@@H]3O[C@H](CSCCOCCS)[C@@H](O)[C@H](N)[C@H]3O)[C@H](N)C[C@@H]2N)[C@H](N)C[C@@H]1O", "note": "[Compound 6]", "values": [
      {"measurement": "relative activity of ANT(4') on compound", "setting": "ANT(4')", "result": 49, "unit": "%"}
    ]},
    {"smiles": "CCC[C@@H]1C[C@@H](C(=O)NC([C@H]2O[C@H](SC)[C@H](O)[C@@H](O)[C@H]2O)[C@@H](C)SCCOCCSSCCOCCS[C@H](C)C(NC(=O)[C@@H]2C[C@@H](CCC)CN2C)[C@H]2O[C@H](SC)[C@H](O)[C@@H](O)[C@H]2O)N(C)C1", "note": "(stereo partly shown) [Compound 10]", "values": [
      {"measurement": "MIC", "setting": "tested bacterial strains; read-out: MICs against eight of the tested bacterial strains", "result": "0.6 to 9.4", "unit": "µg/mL"}
    ]},
    {"smiles": "CCC[C@@H]1C[C@@H](C(=O)NC([C@H]2O[C@H](SC)[C@H](O)[C@@H](O)[C@H]2O)[C@@H](C)SCCOCCSSCCOCCSCC(=O)N[C@@H](CO)[C@H](O)c2ccc([N+](=O)[O-])cc2)N(C)C1", "note": "(stereo partly shown) [Compound 24]", "values": [
      {"measurement": "relative activity of CNR on compound", "setting": "[1]", "result": 174, "unit": "%"}
    ]},
    {"smiles": "CCC[C@@H]1C[C@@H](C(=O)NC([C@H]2O[C@H](SC)[C@H](O)[C@@H](O)[C@H]2O)[C@@H](C)SCCOCCSCC(=O)N[C@H](CO)[C@H](O)c2ccc([N+](=O)[O-])cc2)N(C)C1", "note": "(stereo partly shown) [Compound 23]", "values": [
      {"measurement": "relative activity of CNR on compound", "setting": "[1]", "result": 133, "unit": "%"}
    ]},
    {"smiles": "NC[C@H]1O[C@H](O[C@H]2[C@H](O)[C@@H](O[C@@H]3O[C@H](CSCCOCCSCC(=O)N[C@H](CO)[C@H](O)c4ccc([N+](=O)[O-])cc4)[C@@H](O)[C@H](N)[C@H]3O)[C@H](N)C[C@@H]2N)[C@H](N)C[C@@H]1O", "note": "[Compound 20]", "values": [
      {"measurement": "relative activity of AAC(6')-Ib' on compound", "setting": "AAC(6')-Ib'", "result": 37, "unit": "%"}
    ]},
    {"smiles": "NC[C@H]1O[C@H](O[C@H]2[C@H](O)[C@@H](O[C@H]3O[C@H](CO)[C@@H](O)[C@H](N)[C@H]3O)[C@H](N)C[C@@H]2N)[C@H](N)C[C@@H]1O", "note": "[Compound 1, tobramycin, reference compound]", "values": [
      {"measurement": "relative activity of ANT(4') on compound", "setting": "ANT(4')", "result": 100, "unit": "%"}
    ]},
    {"smiles": "O=C(CSCCOCCSSCCOCCSCC(=O)N[C@H](CO)[C@H](O)c1ccc([N+](=O)[O-])cc1)N[C@H](CO)[C@H](O)c1ccc([N+](=O)[O-])cc1", "note": "[Compound 26]", "values": [
      {"measurement": "fold more potent than 3 (MIC)", "setting": "S. aureus ATCC 29213", "result": "approximately 16 fold"},
      {"measurement": "relative activity of CNR on compound", "setting": "[1]", "result": 220, "unit": "%"}
    ]}
  ]
}
